Consider 4 compounds from PMC8154199 (JACS Au, 2021).

Data set [1] has as its system human fibroblasts hMRC-5. As to the kind of experiment: Toxicity against human fibroblasts hMRC-5. It counts as cell-based. To be noted: Fibroblast, read-out: IC50 hMRC-5.
Data set [2] is described as follows: Probe solubility in aqueous ACN by absorbance kinetics. It counts as physicochemical. To be noted: aqueous ACN solutions (Figure S16). The gist of the method:
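Solubility was assessed in 2% ACN by spectrophotometric absorbance kinetics over decreasing test compound concentrations, starting at 20 μM.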

For data set [3], the system named is P. falciparum strain Dd2. Kind of data set: Growth inhibition assay with highly synchronized P. falciparum, SYBR green. It counts as cell-based. To be noted: Plasmodium falciparum, DD2, 72 h, read-out: IC50 P. falciparum Dd2.
A short description of data set [4]: CID-ESI-MS stability of heme-drug complexes. Type of data set: binding. As to conditions: 4-heme m/z 960.2; AQ-heme m/z 971.3; CQ-heme m/z 935.4. The gist of the method:
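Hematin was made fresh from hemin in 50% ammonia. Test compound stock was in ACN or water. Hematin and compound were mixed equimolar at 100 μM in CH3CN/H2O (50:50), then diluted to 50 μM in ACN/H2O/HCOOH (50:50:1). Samples were infused at 5 μL·min–1 into an orthogonal ESI-TOF. CID used capillary exit (cone) voltage 120–400 V in 20 V steps, and adduct stability responses were plotted against voltage.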

With `C#Cc1ccc(C(=O)C2=C(C)C(=O)c3ccccc3C2=O)cc1` [probe 7], the IC50 in data set [1] came out at 20500 nM; in data set [3] it was 1810 ± 302 nM. Further, the “solubility sequence, from the less to the most soluble” value in data set [2] is listed as “probe 10 < probe 8 ≈ probe 7 < probe 9”.

With `CCN(CC)CCCC(C)Nc1ccnc2cc(Cl)ccc12` (centres unmarked) [chloroquine, reference compound], the IC50 in data set [3] was determined as 189 nM. Besides, in data set [4], the “residual complex at high fragmentor voltage (ion abundance)” value is given as “did not show a residual covalent adduct”.

On to `C#Cc1ccc(CC2=C(C)C(=O)c3ccccc3C2=O)cc1` [probe 11, 2-(4-ethynylbenzyl)-3-methylnaphthalene-1,4-dione], for which the IC50 in data set [1] is > 64000 nM; in data set [3], 49 ± 15 nM.

In the case of `CN(C)c1ccc2nc3ccc(=[N+](C)C)cc-3sc2c1` [methylene blue, reference compound], the IC50 in data set [3] turned out to be 7 nM.
